Measurements as given in PMC7161550 (British Journal of Pharmacology, 2020).
Read-outs that look alike come from different tables or passages of the source.

How the values were obtained:
[1] = type: in vivo; conditions: rat, after BIA 10‐2474 10 mg·kg^−1 p.o.
[2] = target: T1, mouse liver fatty acid amide hydrolase (FAAH) (Mus musculus, UniProt O08914); test: Ex vivo FAAH activity in mouse liver after oral administration; conditions: 0.1 mg·kg^−1 p.o., 1 hr after dosing
T1 sequence (O08914 1-579): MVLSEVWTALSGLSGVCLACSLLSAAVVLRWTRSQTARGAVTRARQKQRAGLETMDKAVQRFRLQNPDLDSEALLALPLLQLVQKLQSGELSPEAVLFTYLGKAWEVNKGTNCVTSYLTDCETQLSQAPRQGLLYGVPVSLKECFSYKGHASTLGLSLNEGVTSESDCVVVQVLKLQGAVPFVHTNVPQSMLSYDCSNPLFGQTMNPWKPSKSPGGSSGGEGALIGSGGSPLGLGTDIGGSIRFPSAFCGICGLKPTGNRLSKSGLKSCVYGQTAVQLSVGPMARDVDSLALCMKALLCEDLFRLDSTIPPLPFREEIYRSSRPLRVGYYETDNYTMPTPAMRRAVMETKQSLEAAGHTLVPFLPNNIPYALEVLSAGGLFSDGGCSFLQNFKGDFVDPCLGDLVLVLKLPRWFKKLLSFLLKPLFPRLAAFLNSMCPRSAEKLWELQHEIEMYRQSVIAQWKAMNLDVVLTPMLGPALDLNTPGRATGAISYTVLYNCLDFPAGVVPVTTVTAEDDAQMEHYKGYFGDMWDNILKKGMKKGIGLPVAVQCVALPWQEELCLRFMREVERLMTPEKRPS
Outline: (§1)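 Liver and half-brain were collected into FAAH membrane buffer (3 mM MgCl2, 1 mM EDTA, 50 mM Tris HCl, pH 7.4) and stored at −20°C. Homogenates (15 μg protein brain, 5 μg liver) were pre-incubated 15 min at 37°C. AEA + 3H‑AEA + BSA was added for 10 min (brain) or 7 min (liver), then charcoal. Scintillation counting gave % remaining activity versus controls after blank subtraction.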

[3] = target: T2, fatty acid amide hydrolase (Rattus norvegicus, UniProt P97612); test: Gel‐based competitive ABPP in vitro, TAMRA‐FP probe, rat brain fractions; type: biochemical; conditions: 1 hr
T2 sequence (P97612 1-579): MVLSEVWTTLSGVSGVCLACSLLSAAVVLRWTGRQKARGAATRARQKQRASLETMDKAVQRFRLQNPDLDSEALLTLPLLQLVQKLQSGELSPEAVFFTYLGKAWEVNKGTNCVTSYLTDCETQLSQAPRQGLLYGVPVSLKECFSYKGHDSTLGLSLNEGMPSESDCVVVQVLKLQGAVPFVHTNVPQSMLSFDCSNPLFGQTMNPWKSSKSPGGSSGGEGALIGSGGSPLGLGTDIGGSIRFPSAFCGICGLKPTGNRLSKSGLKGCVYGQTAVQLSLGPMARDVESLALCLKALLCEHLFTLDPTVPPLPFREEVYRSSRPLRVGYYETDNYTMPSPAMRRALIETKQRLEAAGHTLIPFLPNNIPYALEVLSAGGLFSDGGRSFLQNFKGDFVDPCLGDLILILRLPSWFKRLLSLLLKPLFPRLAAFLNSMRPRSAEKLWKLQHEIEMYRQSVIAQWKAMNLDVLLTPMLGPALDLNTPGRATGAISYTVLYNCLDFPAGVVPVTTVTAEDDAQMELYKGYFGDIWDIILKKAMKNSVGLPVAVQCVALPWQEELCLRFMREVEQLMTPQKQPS
Outline: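 Rat brain membrane and soluble protein extracts (200 μg) were incubated 1 hr at room temperature with test compound at 1 nM–100 μM, DMSO vehicle or PMSF 3 mM. Active serine hydrolases were then labelled with TAMRA‑FP probe (2 μM final) for 1 hr at room temperature. Bands were visualized by in-gel fluorescence.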

[4] = Protein binding to cell homogenates; type: in vitro ADME; conditions: 500 μg·ml^−1 of protein
[5] = target: T3, rat brain fatty acid amide hydrolase (FAAH) (Rattus norvegicus, UniProt P97612); type: biochemical; conditions: read-out: IC50 [95% CI]
T3 sequence (P97612 1-579): T2 sequence (P97612 1-579)
Outline: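 Rat brain membranes from Wistar rats, 10 μg protein, in 1 mM EDTA, 10 mM Tris, pH 7.6. Test compound at 1 nM–10 μM, pre-incubated with enzyme 5–60 min, or reaction started with enzyme when not pre-incubated. Substrate 2 μM AEA + 5 nM 3H‑AEA + 0.1% fatty acid-free BSA, 30 min at room temperature with agitation. Charcoal stop; supernatant 3H‑ethanolamine counted. Blank and vehicle controls; IC50 from normalized variable-slope sigmoidal fit.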

[6] = target: T4, human recombinant fatty acid amide hydrolase (FAAH) (Homo sapiens, UniProt O00519); test: FAAH activity in intact COS‐hFAAH cells; type: cell-based; conditions: for IC50: read-out: IC50 [95% CI]
T4 sequence (O00519 1-579): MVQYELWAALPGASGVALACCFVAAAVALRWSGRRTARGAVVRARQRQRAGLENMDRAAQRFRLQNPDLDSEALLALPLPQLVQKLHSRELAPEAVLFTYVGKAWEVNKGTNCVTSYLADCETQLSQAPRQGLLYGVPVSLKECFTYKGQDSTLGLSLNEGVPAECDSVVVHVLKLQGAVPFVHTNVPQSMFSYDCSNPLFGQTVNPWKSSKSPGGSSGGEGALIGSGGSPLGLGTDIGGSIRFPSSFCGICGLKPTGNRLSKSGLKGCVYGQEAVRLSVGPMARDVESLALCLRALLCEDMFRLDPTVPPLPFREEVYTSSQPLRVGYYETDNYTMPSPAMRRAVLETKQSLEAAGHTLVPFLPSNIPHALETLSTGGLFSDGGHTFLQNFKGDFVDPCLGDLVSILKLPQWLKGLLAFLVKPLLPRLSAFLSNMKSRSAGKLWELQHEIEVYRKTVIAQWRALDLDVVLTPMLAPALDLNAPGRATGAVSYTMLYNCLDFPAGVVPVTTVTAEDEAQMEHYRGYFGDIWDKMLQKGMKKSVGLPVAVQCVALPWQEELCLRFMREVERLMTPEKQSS

[7] = tested on: brain fatty acid amides (AEA, PEA, OEA); test: Fatty acid amides; type: in vivo; conditions: mouse brain, 8 hr
Outline: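 Frozen brains were thawed at 4°C and weighed. Each sample was extracted with chloroform:MeOH (2:1) plus 0.1 M phosphate buffer, pH 5.6. Deuterated internal standards were spiked in: AEA‑d8, PEA‑d4 and OEA‑d2 for the fatty acid amides, and 2‑AG‑d8 for 2‑AG.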

[8] = tested on: 229 assays for receptors, enzymes, transporters, ion channels, hormones, growth factors and inflammatory mediators; type: binding; conditions: 10 and 50 μM
[9] = target: T5, mouse brain fatty acid amide hydrolase (FAAH) (Mus musculus, UniProt O08914); test: Ex vivo FAAH activity in mouse brain after oral administration; conditions: 0.1 mg·kg^−1 p.o., 1 hr after dosing
T5 sequence (O08914 1-579): T1 sequence (O08914 1-579)
Outline: as §1

COS‐hFAAH cells = test: Quantification of compounds in COS‐hFAAH supernatant, cell lysates and medium; type: in vitro ADME; conditions: 1, 3 and 24 hr
[10] = target: T6, rat brain fatty acid amide hydrolase (Rattus norvegicus, UniProt P97612); test: FAAH progression curves, kinetic constants k obs and k inact/K I; type: biochemical; conditions: inhibition of rat brain FAAH, 37°C
T6 sequence (P97612 1-579): T2 sequence (P97612 1-579)

With CN(C(=O)n1cnc(-c2cccnc2)c1)[C@H]1CC[C@H](O)CC1 [BIA 10‐2631, N‐((1R,4R)‐4‐hydroxycyclohexyl)‐N‐methyl‐4‐(pyridin‐3‐yl)‐1H‐imidazole‐1‐carboxamide] the “brain levels at all time points measured” value [1] was “below the limit of quantification”.
In the case of CN(C(=O)n1cnc(-c2ccc[n+]([O-])c2)c1)[C@H]1CC[C@H](O)CC1 [BIA 10‐2639, 3‐(1‐(((1R,4R)‐4‐hydroxycyclohexyl)(methyl)carbamoyl)‐1H‐imidazol‐4‐yl)pyridine 1‐oxide], the “brain levels at all time points measured” value [1] is reported as “below the limit of quantification”.
For O=C(Nc1cnccc1Cl)N1CCN(Cc2ccc3c(c2)OC(F)(F)O3)CC1 [JNJ‐42165279], the “inhibition of liver FAAH” value [2] was 25.5%, the “concentration that completely inhibited the band corresponding to the MW of FAAH” value [3] was 10 µM and the “mean % free fraction ± SD” value [4] was 64.3 ± 4.0%. It also gave an IC50 ([5]; pre‐incubation 0 min) of 472 nM, an IC50 ([5]; pre‐incubation 5 min) of 365 nM and an IC50 ([5]; pre‐incubation 15 min) of 272 nM. It also gave an IC50 ([5]; pre‐incubation 30 min) of 221 nM, an IC50 ([5]; pre‐incubation 45 min) of 161 nM and an IC50 ([5]; pre‐incubation 60 min) of 94.3 nM. The “inhibition level above 30 nM” value ([6]; 1‐ and 3‐hr periods) was “around 50%”, the IC50 ([6]; incubation 1 hr) was 26.2 nM and the IC50 ([6]; incubation 3 hr) was 25.1 nM. The IC50 ([6]; incubation 24 hr) was 41.5 nM, the AEA ([7]; 1 mg·kg^−1 p.o.) was 89.0 ± 20.6 % of control and the OEA ([7]; 1 mg·kg^−1 p.o.) was 114.9 ± 13.36 % of control. For the same compound, the PEA ([7]; 1 mg·kg^−1 p.o.) was 123.4 ± 11.2 % of control, the AEA ([7]; 3 mg·kg^−1 p.o.) was 83.6 ± 9.1 % of control and the OEA ([7]; 3 mg·kg^−1 p.o.) was 121.7 ± 10.2 % of control. The PEA ([7]; 3 mg·kg^−1 p.o.) was 138.3 ± 19.4 % of control, the AEA ([7]; 10 mg·kg^−1 p.o.) was 86.5 ± 4.8 % of control and the OEA ([7]; 10 mg·kg^−1 p.o.) was 147.3 ± 13.8 % of control. The PEA ([7]; 10 mg·kg^−1 p.o.) was 205.6 ± 37.0 % of control, the AEA ([7]; 30 mg·kg^−1 p.o.) was 95.5 ± 2.5 % of control and the OEA ([7]; 30 mg·kg^−1 p.o.) was 234.9 ± 46.8 % of control. The PEA ([7]; 30 mg·kg^−1 p.o.) was 382.2 ± 103.5 % of control, the “off‐target activity at the sites studied” value [8] was “some weak activity at just seven sites” and the “inhibition of brain FAAH” value [9] was 19.2%. The “detection in cell lysates” value (COS‐hFAAH cells) was “undetectable”, the “stability in cellular media over time” value (COS‐hFAAH cells) was “stable” and the “k inact/K I” value [10] was 5,092 M·s^−1.
